Screening data (PubChem BioAssay)
The list is not random: actives were taken first. Their share in the collection is about 2.4%.
CASP6 VEID inh = inhibitors of human caspase-6 | inhibition, % at 12.5 µM | purified caspase-6, Z-VEID-R110 cleavage fluorescence | 350,000 compounds, 0.53% hits;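 active = mean inhibition across replicates at least about 35%, with every replicate also reaching that limit, limit read from the data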;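 note: 0% = median of neutral control wells and 100% = no fluorescence left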
PGC1a acetyl inh = modulators of PGC1a acetylation. U2OS PGC1a acetylation, AlphaScreen anti-acetyl-lysine; with virally co-expressed GCN5 acetyltransferase. inhibition, % at 15.6 µM. 350,000 compounds, 0.17% hits. AID 651687;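 active = every replicate shows inhibition of at least 40%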;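 note: 0% = neutral control wells and 100% = positive control wells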
S100A4 MyoIIA = inhibitors of human S100A4 binding to myosin IIA peptide; P26447; S100A4/TAMRA-MyoIIA peptide fluorescence polarization; inhibition, % at 10.7 µM; 360,000 compounds, 0.14% hits;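 active = mean inhibition of at least 70% across replicates, with every replicate also reaching that level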
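Assay system: human S100A4 monomer with TAMRA-labelled myosin IIA peptide / Buffer or medium: Calcium-containing HEPES buffer, pH 7.2 / Reagent: TAMRA-labelled myosin IIA heavy-chain peptide probe, 5 nM / Compound: one dose per compound / Timing: polarization read 5 min after assay mix addition, stable 5–60 min / Benchmarks: neutral control DMSO, positive control TFP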
ARNT-TACC3 inh = ARNT/TACC3 interaction disruption | AlphaScreen His-ARNT PAS-B/GST-TACC3 binding, luminescence; TACC3 fragment carries E629A point mutation | 390,000 compounds, 0.66% hits | inhibition, % at 9.99 µM;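 active = mean inhibition of replicates at least 50% and at least half of replicates each reaching 50%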;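 note: 0% = complete ARNT plus TACC3 wells and 100% = ARNT alone without TACC3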
ERAP1 inh = ERAP1 (human) enzyme inhibition; Q9NZ08; AID 652197; inhibition, % at 10.7 µM; 340,000 compounds, 0.15% hits; recombinant ERAP1, Leu-AMC fluorescence, 60 min;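 active = mean replicate inhibition of at least 30%, or all replicates individually reaching that 30% level; inactive = mean below 30% and not every replicate reaching it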;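 note: 0% = neutral control wells and 100% = L-leucinethiol positive control wells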
rRNA inh HTS = inhibitors of bacterial rRNA selective over humanized ribosomes; 350,000 compounds, 1.6% hits; AID 720706; E. coli WT GFP vs humanized-ribosome RFP mutants, fluorescence, 24 h; hits give low values; DMSO median 0, no signal -100; GFP signal change (wild-type ribosome), % (test concentration not listed);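 active = significant combined selectivity score with lowered wild-type GFP, culture density cut under 30%, mutant RFP and density less affected; inactive = any of these conditions unmet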
Numbers without * were called inactive; / = not tested or not shown; + = active, no number.

SMILES | CASP6 VEID inh | PGC1a acetyl inh | S100A4 MyoIIA | ARNT-TACC3 inh | ERAP1 inh | rRNA inh HTS
CC(=O)N1C2CN(C)CC1C2c1ccc(Br)cc1 (configuration not stated) | / | / | / | / | / | -3
CCOC(=O)c1c(C)n(CCN2CCN(C)CC2)c2ccc(OC)cc12 | / | 2 | / | 0 | / | /
Cc1ccc(-n2c(O)c(/C=N/Nc3ccccc3)c(=O)[nH]c2=O)cc1C | 2 | / | -11 | / | -1 | -15
Cc1ccc(-n2c(O)c(/C=N/NC(=O)c3ccncc3)c(=O)[nH]c2=O)cc1 | 6 | / | -12 | / | 15 | 20
O=C(N/N=C/c1c(O)n(C2CC2)c(=S)[nH]c1=O)c1ccccc1O | / | / | / | 60* | / | /
CCOC(=O)c1ccc(N=Cc2c(O)n(-c3ccccc3F)c(=S)[nH]c2=O)cc1 | 0 | 8 | 122* | -3 | 1 | 2
CC12C=CC(=O)C=C1CCC1C2C(=O)CC2(C)C(=O)CCC12 (configuration not stated) | 0 | -2 | 4 | -13 | -3 | -2
O=C(Cc1ccccn1)N1CCCCN2[C@H](C1)[C@H](c1ccc(-c3ccccc3)cc1)[C@@H]2CO | 1 | 6 | 8 | 6 | -1 | 0
CC12CCC(O)CC1CCC1C2CCC2(C)C(C3=CC(=O)OC3)CCC12O (configuration not stated) | -1 | 80* | -7 | -10 | 1 | 9
CN1C[C@@H]2N[C@H](C1)C2c1ccc(Br)cc1 (some centres not stated) | / | / | / | / | / | 1
Cc1cccc(-n2c(O)c(/C=N/Nc3nc4c(c(=O)n(C)c(=O)n4C)n3C)c(=O)[nH]c2=S)c1 | / | / | / | 72* | / | /
O=C1NCN(c2ccccc2)C12CCN(C(c1ccccc1)c1nnnn1Cc1ccccc1)CC2 (configuration not stated) | 1 | -27 | -6 | / | / | -21*
COC(=O)[C@@H]1[C@@H](CO)[C@@H]2Cn3c(ccc(C4=CCCCC4)c3=O)[C@H]1N2C(=O)NC(C)C | 2 | 8 | 6 | -1 | 4 | -4
O=C(N/N=C/c1c(O)n(-c2ccccc2)c(=S)[nH]c1=O)c1ccccc1 | 0 | -5 | 0 | 64* | / | 9
O=c1ccc2cc(OC3O[C@H](CO)[C@@H](O)[C@H](O)[C@H]3O)c(O)cc2o1 (some centres not stated) | 4 | / | -1 | -1 | 79* | /
C[C@H]1CN([C@@H](C)CO)C(=O)CCCn2cc(nn2)CO[C@H]1CN(C)C(=O)Oc1cccc2ccccc12 | / | -4 | / | / | / | -5
CCN1/C(=C/C=C/C2=[N+](CC)c3ccccc3C2(C)C)C(C)(C)c2ccccc21 | -30 | -10 | + | / | 22 | 103
CS(=O)(=O)N1C[C@@H]2C(c3ccc(Br)cc3)[C@H](C1)N2CC1CC1 (some centres not stated) | / | / | / | / | / | -4
O=C(Cc1ccccn1)N1CC2(C1)[C@H](c1ccccc1)[C@H](CO)N2Cc1ccccn1 | 0 | 6 | 2 | / | 8 | 3
COC(=O)[C@H]1[C@H](CO)[C@H]2Cn3c(ccc(C4=CCCC4)c3=O)[C@@H]1N2CC1CCCC1 | 0 | / | -13 | / | 1 | 0
COc1ccc(N/N=C/c2c(O)n(-c3cccc(C)c3)c(=O)[nH]c2=O)cc1 | 1 | 10 | -14 | 36 | 5 | 3
CC(N)C(=O)NC1C2C(=C(O)CC(O)C2O)C(=O)OC1(C)C(Cl)Cl (configuration not stated) | 0 | 74* | -3 | -3 | 0 | -52
CC(=O)O[C@H]1C[C@@H]2OC3C=C(C)CCC3(C)[C@@]1(C)[C@@]21CO1 (some centres not stated) | 0 | 84* | -2 | -2 | 1 | 1
CCOc1ccc(-c2cc(C)[n+](CCN3CCOCC3)c(-c3ccc(OCC)cc3)c2)cc1 | 1 | -9 | -4 | 1 | 5 | -53*
COc1ccc(C(CC(=O)c2ccc3c(c2)OCO3)c2c(O)c3ccccc3oc2=O)cc1OC (configuration not stated) | 5 | / | 8 | / | 6 | -30*
SMILES | CASP6 VEID inh | PGC1a acetyl inh | S100A4 MyoIIA | ARNT-TACC3 inh | ERAP1 inh | rRNA inh HTS
Cc1ccccc1-n1c(O)c(/C=N/Nc2nc3c(c(=O)n(C)c(=O)n3C)n2C)c(=O)[nH]c1=S | / | / | / | 51* | / | /
CC(=O)OC1CC2OC3C=C(C)CCC3(C)C1(C)C21CO1 (configuration not stated) | -1 | 87* | -3 | / | 8 | /
CC=Cc1ccc2n(c1=O)C[C@H]1[C@H](CO)[C@@H](C(=O)OC)[C@@H]2N1CC1CCOCC1 (mixture of isomers) | 1 | / | -5 | -3 | 2 | 1
c1cc(-c2ccc(C3[C@H]4CNC[C@@H]3N4CC3CC3)cc2)ccn1 (some centres not stated) | 0 | -2 | 4 | / | -2 | 6
S=C(NCCc1ccccc1)NCCc1cnc[nH]1 | -13 | / | 2 | 57* | 2 | 4
O=C(Cc1cccnc1)N1CCCCN2[C@H](CO)[C@@H](c3ccc(/C=C/c4ccccc4)cc3)[C@H]2C1 | -1 | 5 | -1 | 13 | -1 | -59
O=C(N/N=C\C1C(=O)NC(=S)N(c2ccccc2)C1=O)c1ccc(O)cc1 (configuration not stated) | 2 | 8 | -6 | 72* | 8 | 8
O=C(O)[C@H]1[C@H](CO)[C@H]2Cn3c(ccc(-c4ccncc4)c3=O)[C@@H]1N2C(=O)C1CCC1 | 1 | / | 13 | -13 | 14 | 1
CC(=O)N1C[C@@H]2C(c3ccc(Br)cc3)[C@H](C1)N2CC1CC1 (some centres not stated) | / | / | / | / | / | -2
Cc1ccsc1/C=C1\C(=O)NC(=S)N(C)C1=O | 5 | -13 | -72 | -1 | 3 | 7
C=CCN1[C@@H]2CN(C(=O)NC(C)C)C[C@H]1C2c1ccccc1 (some centres not stated) | / | / | / | / | / | -1
CC[C@H](C)[C@@H]1NC(=O)CNC(=O)c2csc(n2)[C@H](C(C)(C)O)OC(=O)C(C)(C)[C@H](CCCC(C)(Cl)Cl)OC(=O)c2csc1n2 | 40* | 60* | -2 | / | 0 | -2
O=C1NC(=O)N(Cc2ccc(F)cc2)C(=O)/C1=C\c1ccoc1 | 47* | -5 | -29 | 6 | 3 | 25
